In brackets after ≈: the same amount, converted by molar mass.
Legend:
Format in all cases: functional, Salmonella enterica subsp. enterica serovar Typhimurium
Salmonella typhimurium [1] = experiment: Antimicrobial activity against Salmonella enterica serovar Typhimurium S21 gyrA+
In short: (§1)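 MICs measured by broth microdilution on the Sensititre automated system and interpreted by CLSI broth microdilution standards. Ciprofloxacin was also tested by agar dilution, widening the range to 0.0075–128 μg/ml. Quality control strains were E. coli ATCC 25922 and 35218, E. faecalis ATCC 29212, S. aureus ATCC 29213 and P. aeruginosa ATCC 27853.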

Salmonella typhimurium [2] = experiment: Antimicrobial activity against Salmonella enterica serovar Typhimurium S21-3 with GyrA S83F, ParC S80I mutation; in short: as §1
Salmonella typhimurium [3] = experiment: Antimicrobial activity against Salmonella enterica serovar Typhimurium CHS14 gyrA+ with GyrA D87G mutation; in short: as §1
Salmonella typhimurium [4] = experiment: Antimicrobial activity against Salmonella enterica serovar Typhimurium CHS18 with GyrA S38F mutation; in short: as §1
Salmonella typhimurium [5] = experiment: Antimicrobial activity against Salmonella enterica serovar Typhimurium S21-1 GyrA S83F mutant; in short: as §1
Salmonella typhimurium [6] = experiment: Antimicrobial activity against Salmonella enterica serovar Typhimurium S21 tolC::Kan
In short: (§2)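 MICs by automated broth microdilution panels, interpreted to CLSI broth microdilution standards. Ciprofloxacin additionally tested by agar dilution across 0.0075 to 128 μg/ml. Quality control strains: E. coli ATCC 25922 and 35218, Enterococcus faecalis ATCC 29212, S. aureus ATCC 29213, P. aeruginosa ATCC 27853. Test strains are kanamycin-marked deletion mutants of ground-beef isolate S21.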

Salmonella typhimurium [7] = experiment: Antimicrobial activity against Salmonella enterica serovar Typhimurium S21-2 gyrA+ with ParC S80I mutation; in short: as §1
Salmonella typhimurium [8] = experiment: Antimicrobial activity against Salmonella enterica serovar Typhimurium S21-3 tolC::Kan with GyrA S83F, ParC S80I mutation; in short: as §1
Salmonella typhimurium [9] = experiment: Antimicrobial activity against Salmonella enterica serovar Typhimurium S21-1 tolC::Kan with GyrA S83F mutation; in short: as §1
Salmonella typhimurium [10] = experiment: Antimicrobial activity against Salmonella enterica serovar Typhimurium S21-4 with GyrA S83F, ParC S80I mutation; in short: as §1
Salmonella typhimurium [11] = experiment: Antimicrobial activity against Salmonella enterica serovar Typhimurium CHS38 gyrA+ with GyrA D87G mutation; in short: as §1
Salmonella typhimurium [12] = experiment: Antimicrobial activity against Salmonella enterica serovar Typhimurium S21-3 gyrA+ with ParC S80I mutation; in short: as §1
Salmonella typhimurium [13] = experiment: Antimicrobial activity against Salmonella enterica serovar Typhimurium CS3 tolC::Kan with GyrA S83F, D87N, parC S80I mutation; in short: as §1
Salmonella typhimurium [14] = experiment: Antimicrobial activity against Salmonella enterica serovar Typhimurium S21-3 acrAB::Kan with GyrA S83F, ParC S80I mutation; in short: as §1
Salmonella typhimurium [15] = experiment: Antimicrobial activity against Salmonella enterica serovar Typhimurium CS9 tolC::Kan with GyrA S83F, D87N, ParC S80I mutation; in short: as §1
Salmonella typhimurium [16] = experiment: Antimicrobial activity against Salmonella enterica serovar Typhimurium CS9 gyrA+ with GyrA S83F, D87N, ParC S80I mutation; in short: as §1
Salmonella typhimurium [17] = experiment: Antimicrobial activity against Salmonella enterica serovar Typhimurium S21-2 tolC::Kan with GyrA S83F, ParC S80I mutation; in short: as §1
Salmonella typhimurium [18] = experiment: Antimicrobial activity against Salmonella enterica serovar Typhimurium CS9 acrAB::Kan with GyrA S83F, D87N, ParC S80I mutation; in short: as §1
Salmonella typhimurium [19] = experiment: Antimicrobial activity against Salmonella enterica serovar Typhimurium CHS38 with GyrA D87G mutation; in short: as §1
Salmonella typhimurium [20] = experiment: Antimicrobial activity against Salmonella enterica serovar Typhimurium S21-4 gyrA+ with ParC S80I mutation; in short: as §1
Salmonella typhimurium [21] = experiment: Antimicrobial activity against Salmonella enterica serovar Typhimurium S21; in short: as §1
Salmonella typhimurium [22] = experiment: Antimicrobial activity against Salmonella enterica serovar Typhimurium S21-4 tolC::Kan with GyrA S83F, ParC S80I mutation; in short: as §1
Salmonella typhimurium [23] = experiment: Antimicrobial activity against Salmonella enterica serovar Typhimurium S21-2 acrAB::Kan with GyrA S83F, ParC S80I mutation; in short: as §1
Salmonella typhimurium [24] = experiment: Antimicrobial activity against Salmonella enterica serovar Typhimurium CHS14 with GyrA D87G mutation; in short: as §1
Salmonella typhimurium [25] = experiment: Antimicrobial activity against Salmonella enterica serovar Typhimurium CS3 acrAB::Kan with GyrA S83F, D87N, ParC S80I mutation; in short: as §1
Salmonella typhimurium [26] = experiment: Antimicrobial activity against Salmonella enterica serovar Typhimurium CHS38 acrAB::Kan with GyrA D87G mutation; in short: as §1
Salmonella typhimurium [27] = experiment: Antimicrobial activity against Salmonella enterica serovar Typhimurium CS1 with GyrA S83F, D87N, ParC S80I mutation; in short: as §1
Salmonella typhimurium [28] = experiment: Antimicrobial activity against Salmonella enterica serovar Typhimurium GyrA S21-1 acrAB::Kan with GyrA S83F mutation; in short: as §1
Salmonella typhimurium [29] = experiment: Antimicrobial activity against Salmonella enterica serovar Typhimurium CHS18 acrAB::Kan with GyrA S38F mutation; in short: as §1
Salmonella typhimurium [30] = experiment: Antimicrobial activity against Salmonella enterica serovar Typhimurium CHS18 tolC::Kan with GyrA S38F mutation; in short: as §1
Salmonella typhimurium [31] = experiment: Antimicrobial activity against Salmonella enterica serovar Typhimurium CS1 gyrA+ with GyrA S83F, D87N, ParC S80I mutation; in short: as §1
Salmonella typhimurium [32] = experiment: Antimicrobial activity against Salmonella enterica serovar Typhimurium S21-4 acrAB::Kan with GyrA S83F, ParC S80I mutation; in short: as §1
Salmonella typhimurium [33] = experiment: Antimicrobial activity against Salmonella enterica serovar Typhimurium S21 acrAB::Kan; in short: as §2
Salmonella typhimurium [34] = experiment: Antimicrobial activity against Salmonella enterica serovar Typhimurium CS3 with GyrA S83F, D87N, ParC S80I mutation; in short: as §1
Salmonella typhimurium [35] = experiment: Antimicrobial activity against Salmonella enterica serovar Typhimurium S21-2 with GyrA S83F, ParC S80I mutation; in short: as §1
Salmonella typhimurium [36] = experiment: Antimicrobial activity against Salmonella enterica serovar Typhimurium CS1 tolC::Kan with GyrA S83F, D87N, ParC S80I mutation; in short: as §1
Salmonella typhimurium [37] = experiment: Antimicrobial activity against Salmonella enterica serovar Typhimurium CHS38 tolC::Kan with GyrA D87G mutation; in short: as §1
Salmonella typhimurium [38] = experiment: Antimicrobial activity against Salmonella enterica serovar Typhimurium CS3 gyrA+ with GyrA S83F, D87N, ParC S80I mutation; in short: as §1
Salmonella typhimurium [39] = experiment: Antimicrobial activity against Salmonella enterica serovar Typhimurium CHS18 gyrA+ with GyrA S38F mutation; in short: as §1
Salmonella typhimurium [40] = experiment: Antimicrobial activity against Salmonella enterica serovar Typhimurium CHS14 tolC::Kan with GyrA D87G mutant; in short: as §1
Salmonella typhimurium [41] = experiment: Antimicrobial activity against Salmonella enterica serovar Typhimurium S21-1 gyrA+; in short: as §1
Salmonella typhimurium [42] = experiment: Antimicrobial activity against Salmonella enterica serovar Typhimurium CHS14 acrAB::Kan with GyrA D87G mutation; in short: as §1
Salmonella typhimurium [43] = experiment: Antimicrobial activity against Salmonella enterica serovar Typhimurium CS9 with GyrA S83F, D87N, ParC S80I mutation; in short: as §1
Salmonella typhimurium [44] = experiment: Antimicrobial activity against Salmonella enterica serovar Typhimurium CS1 acrAB::Kan with GyrA S83F, D87N, ParC S80I mutation; in short: as §1

C[C@H]1COc2c(N3CCN(C)CC3)c(F)cc3c(=O)c(C(=O)O)cn1c23.C[C@H]1COc2c(N3CCN(C)CC3)c(F)cc3c(=O)c(C(=O)O)cn1c23.O [LEVOFLOXACIN]
MIC (Salmonella typhimurium [1]): 0.03 µg/mL
MIC (Salmonella typhimurium [2]): > 16 µg/mL
MIC (Salmonella typhimurium [3]): 0.06 µg/mL
MIC (Salmonella typhimurium [4]): 0.25 µg/mL
MIC (Salmonella typhimurium [5]): 0.5 µg/mL
MIC (Salmonella typhimurium [6]): < 0.015 µg/mL
MIC (Salmonella typhimurium [7]): 0.25 µg/mL
MIC (Salmonella typhimurium [8]): 0.12 µg/mL
MIC (Salmonella typhimurium [9]): 0.06 µg/mL
MIC (Salmonella typhimurium [10]): > 16 µg/mL
MIC (Salmonella typhimurium [11]): < 0.015 µg/mL
MIC (Salmonella typhimurium [12]): 1 µg/mL
MIC (Salmonella typhimurium [13]): 1 µg/mL
MIC (Salmonella typhimurium [14]): 0.12 µg/mL
MIC (Salmonella typhimurium [15]): 1 µg/mL
MIC (Salmonella typhimurium [16]): 0.06 µg/mL
MIC (Salmonella typhimurium [17]): 0.06 µg/mL
MIC (Salmonella typhimurium [18]): 2 µg/mL
MIC (Salmonella typhimurium [19]): 0.12 µg/mL
MIC (Salmonella typhimurium [20]): 2 µg/mL
MIC (Salmonella typhimurium [21]): 0.03 µg/mL
MIC (Salmonella typhimurium [22]): 0.25 µg/mL
MIC (Salmonella typhimurium [23]): 0.12 µg/mL
MIC (Salmonella typhimurium [24]): 0.25 µg/mL
MIC (Salmonella typhimurium [25]): 2 µg/mL
MIC (Salmonella typhimurium [26]): 0.03 µg/mL
MIC (Salmonella typhimurium [27]): 8 µg/mL
MIC (Salmonella typhimurium [28]): 0.06 µg/mL
MIC (Salmonella typhimurium [29]): 0.03 µg/mL
MIC (Salmonella typhimurium [30]): 0.03 µg/mL
MIC (Salmonella typhimurium [31]): 0.06 µg/mL
MIC (Salmonella typhimurium [32]): 0.25 µg/mL
MIC (Salmonella typhimurium [33]): < 0.015 µg/mL
MIC (Salmonella typhimurium [34]): 8 µg/mL
MIC (Salmonella typhimurium [35]): 1 µg/mL
MIC (Salmonella typhimurium [36]): 1 µg/mL
MIC (Salmonella typhimurium [37]): < 0.015 µg/mL
MIC (Salmonella typhimurium [38]): 0.06 µg/mL
MIC (Salmonella typhimurium [39]): 0.06 µg/mL
MIC (Salmonella typhimurium [40]): < 0.015 µg/mL
MIC (Salmonella typhimurium [41]): 0.03 µg/mL
MIC (Salmonella typhimurium [42]): 0.03 µg/mL
MIC (Salmonella typhimurium [43]): 8 µg/mL
MIC (Salmonella typhimurium [44]): 2 µg/mL

CCn1cc(C(=O)O)c(=O)c2ccc(C)nc21 [NALIDIXIC ACID]
MIC (Salmonella typhimurium [1]): 4 µg/mL (≈ 17.2 µM)
MIC (Salmonella typhimurium [2]): > 256 µg/mL
MIC (Salmonella typhimurium [3]): 4 µg/mL (≈ 17.2 µM)
MIC (Salmonella typhimurium [4]): 256 µg/mL (≈ 1100 µM)
MIC (Salmonella typhimurium [5]): 256 µg/mL (≈ 1100 µM)
MIC (Salmonella typhimurium [6]): 1 µg/mL (≈ 4.31 µM)
MIC (Salmonella typhimurium [7]): 64 µg/mL (≈ 276 µM)
MIC (Salmonella typhimurium [8]): 32 µg/mL (≈ 138 µM)
MIC (Salmonella typhimurium [9]): 32 µg/mL (≈ 138 µM)
MIC (Salmonella typhimurium [10]): > 256 µg/mL
MIC (Salmonella typhimurium [11]): 8 µg/mL (≈ 34.4 µM)
MIC (Salmonella typhimurium [12]): > 256 µg/mL
MIC (Salmonella typhimurium [13]): 256 µg/mL (≈ 1100 µM)
MIC (Salmonella typhimurium [14]): 64 µg/mL (≈ 276 µM)
MIC (Salmonella typhimurium [15]): 256 µg/mL (≈ 1100 µM)
MIC (Salmonella typhimurium [16]): 4 µg/mL (≈ 17.2 µM)
MIC (Salmonella typhimurium [17]): 64 µg/mL (≈ 276 µM)
MIC (Salmonella typhimurium [18]): > 256 µg/mL
MIC (Salmonella typhimurium [19]): 32 µg/mL (≈ 138 µM)
MIC (Salmonella typhimurium [20]): > 256 µg/mL
MIC (Salmonella typhimurium [21]): 4 µg/mL (≈ 17.2 µM)
MIC (Salmonella typhimurium [22]): > 256 µg/mL
MIC (Salmonella typhimurium [23]): 64 µg/mL (≈ 276 µM)
MIC (Salmonella typhimurium [24]): 128 µg/mL (≈ 551 µM)
MIC (Salmonella typhimurium [25]): > 256 µg/mL
MIC (Salmonella typhimurium [26]): 1 µg/mL (≈ 4.31 µM)
MIC (Salmonella typhimurium [27]): > 256 µg/mL
MIC (Salmonella typhimurium [28]): 32 µg/mL (≈ 138 µM)
MIC (Salmonella typhimurium [29]): 16 µg/mL (≈ 68.9 µM)
MIC (Salmonella typhimurium [30]): 32 µg/mL (≈ 138 µM)
MIC (Salmonella typhimurium [31]): 4 µg/mL (≈ 17.2 µM)
MIC (Salmonella typhimurium [32]): > 256 µg/mL
MIC (Salmonella typhimurium [33]): 1 µg/mL (≈ 4.31 µM)
MIC (Salmonella typhimurium [34]): > 256 µg/mL
MIC (Salmonella typhimurium [35]): > 256 µg/mL
MIC (Salmonella typhimurium [36]): 256 µg/mL (≈ 1100 µM)
MIC (Salmonella typhimurium [37]): 0.5 µg/mL (≈ 2.15 µM)
MIC (Salmonella typhimurium [38]): 4 µg/mL (≈ 17.2 µM)
MIC (Salmonella typhimurium [39]): 32 µg/mL (≈ 138 µM)
MIC (Salmonella typhimurium [40]): 16 µg/mL (≈ 68.9 µM)
MIC (Salmonella typhimurium [41]): 4 µg/mL (≈ 17.2 µM)
MIC (Salmonella typhimurium [42]): 8 µg/mL (≈ 34.4 µM)
MIC (Salmonella typhimurium [43]): > 256 µg/mL
MIC (Salmonella typhimurium [44]): > 256 µg/mL

Reference: ChEMBL document CHEMBL1142136, “Contribution of target gene mutations and efflux to decreased susceptibility of Salmonella enterica serovar typhimurium to fluoroquinolones and other antimicrobials” (2007)
